Values joined by “and” are separate entries in the source; they are usually repeats but may differ in a detail not shown here. Equal entries are not always repeated.
System: Fibroblast
Test: Multiplex assay against human fibroblast
Format: toxicity, cell-based
Summary of the method: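 Hoechst33342, BioTracker Green Microtubule Cytoskeleton Dye, MitoTracker Red and Annexin V Alexa Fluor 680 were added to live cells at seeding, and imaging on a CQ1 microscope at 37°C and 5% CO2 followed compound addition. Gating by CellPathfinder machine learning separated cells into Hoechst high-intensity objects or normal cells, then normal cells into healthy, pyknosed or fragmented nuclei, then pyknosed cells into mitotic or apoptotic. Per cents of healthy-nucleus cells are reported for the tubulin, mitochondrial-mass and membrane-permeability phenotypes.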

[1] = 12 h, 1 µM, compound concentration 1 uM
[2] = 12 h, 10 µM, compound concentration 10 uM
[3] = 24 h, 1 µM, compound concentration 1 uM
[4] = 24 h, 10 µM, compound concentration 10 uM
[5] = 48 h, 1 µM, compound concentration 1 uM
[6] = 48 h, 10 µM, compound concentration 10 uM

## CN1CCN2c3ncccc3Cc3ccccc3C2C1 (stereo unspecified) [MIRTAZAPINE]
[1]
  Population Apoptotic (%): 44% and 33%
  Population Fragmented Nuclei (%): 10% and 24%
  Population Healthy Nuclei (%): 77% and 47%
  Population Hoechst High Intensity Objects (%): 3%
  Population Membrane Permeable-Phenotype (%): 0% and 4%
  Population Mitochondria Different-Phenotype (%): 6% and 5%
  Population Mitotic Cells (%): 56% and 66%
  Population Normal (%): 96%
  Population Pyknosed Nuclei (%): 12% and 27%
  Population Tubulin-Different-Phenotype (%): 24% and 45%
  Total Cell Count: 213 and 156
[2]
  Population Apoptotic (%): 44% and 28%
  Population Fragmented Nuclei (%): 19% and 27%
  Population Healthy Nuclei (%): 69% and 40%
  Population Hoechst High Intensity Objects (%): 1% and 6%
  Population Membrane Permeable-Phenotype (%): 0% and 16%
  Population Mitochondria Different-Phenotype (%): 8% and 7%
  Population Mitotic Cells (%): 55% and 71%
  Population Normal (%): 98% and 93%
  Population Tubulin-Different-Phenotype (%): 30% and 60%
  Total Cell Count: 168 and 140
[3]
  Population Apoptotic (%): 47% and 48%
  Population Healthy Nuclei (%): 82% and 50%
  Population Hoechst High Intensity Objects (%): 5% and 0%
  Population Membrane Permeable-Phenotype (%): 0% and 10%
  Population Mitochondria Different-Phenotype (%): 5% and 10%
  Population Mitotic Cells (%): 52% and 51%
  Population Normal (%): 94% and 99%
  Population Pyknosed Nuclei (%): 10% and 23%
  Population Tubulin-Different-Phenotype (%): 31% and 36%
  Total Cell Count: 201 and 153
[4]
  Population Apoptotic (%): 50% and 46%
  Population Fragmented Nuclei (%): 19% and 29%
  Population Healthy Nuclei (%): 72% and 46%
  Population Hoechst High Intensity Objects (%): 4% and 5%
  Population Membrane Permeable-Phenotype (%): 0% and 15%
  Population Mitochondria Different-Phenotype (%): 9% and 1%
  Population Mitotic Cells (%): 50% and 53%
  Population Normal (%): 95% and 94%
  Population Tubulin-Different-Phenotype (%): 30% and 68%
  Total Cell Count: 186 and 136
[5]
  Population Apoptotic (%): 60% and 50%
  Population Fragmented Nuclei (%): 15% and 36%
  Population Healthy Nuclei (%): 73% and 45%
  Population Hoechst High Intensity Objects (%): 7% and 2%
  Population Membrane Permeable-Phenotype (%): 0% and 11%
  Population Mitochondria Different-Phenotype (%): 4% and 12%
  Population Mitotic Cells (%): 39% and 50%
  Population Normal (%): 92% and 97%
  Population Pyknosed Nuclei (%): 11% and 17%
  Population Tubulin-Different-Phenotype (%): 31% and 56%
  Total Cell Count: 213 and 161
[6]
  Population Apoptotic (%): 66% and 33%
  Population Fragmented Nuclei (%): 17% and 46%
  Population Healthy Nuclei (%): 73% and 41%
  Population Hoechst High Intensity Objects (%): 5% and 2%
  Population Membrane Permeable-Phenotype (%): 0% and 8%
  Population Mitochondria Different-Phenotype (%): 9% and 2%
  Population Mitotic Cells (%): 33% and 66%
  Population Normal (%): 94% and 97%
  Population Pyknosed Nuclei (%): 9% and 12%
  Population Tubulin-Different-Phenotype (%): 36% and 60%
  Total Cell Count: 176 and 120

## O=C(O)c1cc2ccccc2c(Cc2c(O)c(C(=O)O)cc3ccccc23)c1O [PAMOIC ACID]
[1]
  Population Apoptotic (%): 54% and 32%
  Population Fragmented Nuclei (%): 10% and 23%
  Population Healthy Nuclei (%): 81% and 56%
  Population Hoechst High Intensity Objects (%): 2% and 6%
  Population Membrane Permeable-Phenotype (%): 0% and 6%
  Population Mitochondria Different-Phenotype (%): 2% and 8%
  Population Mitotic Cells (%): 45% and 67%
  Population Normal (%): 97% and 93%
  Population Pyknosed Nuclei (%): 7% and 19%
  Population Tubulin-Different-Phenotype (%): 20% and 34%
  Total Cell Count: 147 and 154
[2]
  Population Apoptotic (%): 40% and 37%
  Population Healthy Nuclei (%): 80% and 51%
  Population Hoechst High Intensity Objects (%): 4%
  Population Membrane Permeable-Phenotype (%): 1% and 3%
  Population Mitochondria Different-Phenotype (%): 5% and 3%
  Population Mitotic Cells (%): 60% and 62%
  Population Normal (%): 95%
  Population Pyknosed Nuclei (%): 11% and 24%
  Population Tubulin-Different-Phenotype (%): 23% and 51%
  Total Cell Count: 132 and 156
[3]
  Population Apoptotic (%): 33% and 32%
  Population Fragmented Nuclei (%): 10% and 23%
  Population Healthy Nuclei (%): 86% and 58%
  Population Hoechst High Intensity Objects (%): 3% and 6%
  Population Membrane Permeable-Phenotype (%): 0% and 9%
  Population Mitochondria Different-Phenotype (%): 2% and 11%
  Population Mitotic Cells (%): 66% and 68%
  Population Normal (%): 96% and 93%
  Population Tubulin-Different-Phenotype (%): 17% and 39%
  Total Cell Count: 156 and 147
[4]
  Population Apoptotic (%): 50% and 40%
  Population Healthy Nuclei (%): 77% and 52%
  Population Hoechst High Intensity Objects (%): 2% and 5%
  Population Membrane Permeable-Phenotype (%): 1% and 3%
  Population Mitochondria Different-Phenotype (%): 1% and 5%
  Population Mitotic Cells (%): 50% and 59%
  Population Normal (%): 97% and 94%
  Population Pyknosed Nuclei (%): 13%
  Population Tubulin-Different-Phenotype (%): 20% and 39%
  Total Cell Count: 138 and 170
[5]
  Population Apoptotic (%): 25% and 38%
  Population Fragmented Nuclei (%): 12% and 23%
  Population Healthy Nuclei (%): 79% and 58%
  Population Hoechst High Intensity Objects (%): 4% and 3%
  Population Membrane Permeable-Phenotype (%): 0% and 9%
  Population Mitochondria Different-Phenotype (%): 2% and 8%
  Population Mitotic Cells (%): 75% and 61%
  Population Normal (%): 95% and 96%
  Population Pyknosed Nuclei (%): 8% and 17%
  Population Tubulin-Different-Phenotype (%): 23% and 44%
  Total Cell Count: 155 and 152
[6]
  Population Apoptotic (%): 50% and 60%
  Population Fragmented Nuclei (%): 19% and 32%
  Population Healthy Nuclei (%): 72% and 60%
  Population Hoechst High Intensity Objects (%): 5% and 3%
  Population Membrane Permeable-Phenotype (%): 2% and 3%
  Population Mitochondria Different-Phenotype (%): 5% and 1%
  Population Mitotic Cells (%): 50% and 40%
  Population Normal (%): 94% and 96%
  Population Pyknosed Nuclei (%): 7% and 6%
  Population Tubulin-Different-Phenotype (%): 29% and 28%
  Total Cell Count: 136 and 156
